Results pooled from the literature.
Compare with care: the assays were run in different laboratories.
CTSL: Procathepsin L (CTSL, Homo sapiens, UniProt P07711)
Cnr2: Cannabinoid receptor 2 (Cnr2, Mus musculus, UniProt P47936)
mreB: mreB (Escherichia coli, UniProt P0A9X4)
pol: pol (Feline immunodeficiency virus, UniProt P16088)

| Structure (SMILES) | target | test | test system | conditions | endpoint | result |
| --- | --- | --- | --- | --- | --- | --- |
| CC[C@H](NC(=O)OCc1ccccc1)C(=O)N[C@H](C(=O)N[C@@H](Cc1ccccc1)C(=O)N(C)N(C#N)CCC(N)=O)C(C)(C)C | CTSL | enzyme activity, inhibitor | – | – | Ki | 0.123 µM |
| CCOC(=O)C(CC)(CCCSCCOCCOCCOCCOCCNC(=O)OC(C)(C)C)NC(=O)c1ccc(C2CC2)c(Cc2ccc(F)cc2)n1 (stereo not shown) | Cnr2 | ligand displacement, radioligand | – | cell membranes | Ki | 0.093 µM |
| O=[As](O)(O)c1ccc(Cc2ccc([As](=O)(O)O)cc2)cc1 | Autotaxin (ENPP2, Homo sapiens, UniProt Q13822) | enzyme activity, inhibitor, absorbance | – | – | Ki | 0.0475 µM |
| NCCCNC1CCCCc2c1[nH]c1ccc(Br)cc21 (stereo not shown) | mreB | ATPase activity, inhibitor, absorbance | – | – | IC50 | 25 µM |
| CCCCCCC(C)(C)c1ccc([C@@H]2C[C@H](O)CC[C@H]2CCCO)c(O)c1 | Cnr2 | cAMP, agonist | – | – | EC50 | 0.05 nM |
| CC(C)C[C@H]1C(=O)N2CCC[C@H]2[C@]2(O)O[C@](NC(=O)[C@@H]3C=C4c5cccc6[nH]cc(c56)C[C@H]4N(C)C3)(C(C)C)C(=O)N12 | Solute carrier organic anion transporter family member 1B3 (SLCO1B3, Homo sapiens, UniProt Q9NPD5) | transporter uptake, inhibitor, fluorescence | CHO | 30 min, pH 7.4 | IC50 | 2.2 µM |
| CC[C@@H](C)COc1ccc([C@@H](CO)C(=O)N[C@H](C)c2ccccc2)cc1 | G protein-coupled receptor 88 (Homo sapiens, UniProt Q9GZN0) | cAMP, agonist, TR-FRET | – | – | EC50 | 3090 nM |
| CC(C)c1cccc(NC(=O)C2CC(=O)Nc3ccccc32)c1 (stereo not shown) | CTSL | enzyme activity, inhibitor, FRET | – | – | IC50 | 16.8 µM |
| C=CC(O)CO (stereo not shown) | Cytochrome P450 2E1 (Cyp2e1, Rattus norvegicus, UniProt P05182) | enzyme activity, inhibitor | Fischer 344 rat, liver microsomes | 30 min | IC50 | 1000 µM |
| Cc1ccnc2c1NC(=O)c1cccnc1N2C1CC1 | pol | binding, SPR | – | – | Kd | 185 µM |
| NC(=O)[C@@H]1CC(F)(F)CN1C(=O)c1ccc(N2CC(F)(F)C2)c(OCC2CC2)n1 | Cnr2 | ligand displacement, radioligand | – | cell membranes | Ki | 0.189 µM |
| CCOC(=O)[C@](CC)(CCC[S+]([O-])CCOCCOCCNC(=O)OC(C)(C)C)NC(=O)c1ccc(C2CC2)c(Cc2ccc(F)cc2)n1 (stereo partly shown) | Cnr2 | ligand displacement, radioligand | – | cell membranes | Ki | 0.09 µM |
| CC(C)C[C@H](NC(=O)[C@H]1O[C@@H]1C(=O)O)C(=O)NCCCCN=C(N)N | CTSL | enzyme activity, inhibitor | – | – | IC50 | 0.000238 µM |
| NC1CCCCc2c1[nH]c1ccc(Br)cc21 (stereo not shown) | mreB | ATPase activity, inhibitor, absorbance | – | – | IC50 | 44 µM |
| Cc1nc([C@@](C)(CC2CC2)NC(=O)c2cc(OCC(F)(F)F)c(C3CC3)cn2)no1 | Cnr2 | ligand displacement, radioligand | – | cell membranes | Ki | 0.006 µM |
| Cc1cc(/C=C/C#N)cc(C)c1Nc1ccnc(Nc2ccc(C#N)cc2)n1 | pol | enzyme activity, inhibitor | – | – | IC50 | 0.0509 µM |
